Assay results taken from publication PMC5800744 (ACS chemical neuroscience, 2015).
Values after ≈ are worked out from the molar mass of the structure shown.

Tests used:
[1] = test system: cortical lesion after controlled cortical impact; settings: TBI mice; routes of administration and dose regimens different; cited from earlier work
[2] = Water solubility determination; format: physicochemical; settings: saturated solution in water
How it was run: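 A saturated solution of test compound in water was centrifuged. The supernatant was quantified by UPLC with UV detection at 245 nm against calibration curves from known concentrations. The relative value compares the solubilities of the two compounds measured this way.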

[3] = test system: red blood cells (horse whole blood); assay: Hemolysis of red blood cells; format: cell-based; settings: up to concentrations of 160 μM; 37 °C, 1 h
How it was run: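 Horse whole-blood RBCs were pelleted at 7 000g and washed three times in 0.1 M PBS. Test compound, from DMSO stock, was incubated with RBCs in PBS at final 5–160 μM for 1 h at 37 °C, in duplicate. Controls were Triton X-100 (positive) and DMSO/PBS (negative). Samples were spun at 13 000g, supernatant absorbance was read at 541 nm, and IC50 was calculated from the plotted data.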

[4] = test system: HepG2 cells; assay: XTT cytotoxicity assay; format: cell-based
How it was run: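 XTT viability in HepG2 cells, run in triplicate, with IC50 obtained by curve fitting.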

[5] = PK and brain distribution after single iv dose; format: in vivo, mice (male C57Bl/6J); settings: male mice
[6] = target: MMP-9; settings: cited from earlier work
[7] = 2 after single iv dose of 2 (6.3 mg/kg), plasma
[8] = 2 in brain after single iv dose of 2 (6.3 mg/kg)
[9] = 2 in brain after single iv dose of 3 (7.8 mg/kg)
[10] = 2 in plasma after single iv dose of 2 (6.3 mg/kg)
[11] = 2 in plasma after single iv dose of 3 (7.8 mg/kg)

## O=S(=O)(CC1CS1)c1ccc(Oc2ccccc2)cc1 (centres unmarked) [SB-3CT]
[1]
  reduction in brain damage: 14%

## O=S(=O)(CC1CS1)c1ccc(Oc2ccc(O)cc2)cc1 (centres unmarked) [Compound 2, p-hydroxy SB-3CT]
[2]
  aqueous solubility: 22.2 µg/mL (≈ 68.9 µM)
[3]
  hemolysis of red blood cells: not observed
[4]
  IC50: 114 ± 1 µM
[5]; 2 after single iv dose of 2 (6.3 mg/kg)
  brainAUC/plasmaAUC: 1.2
[5]; [7]
  CL: 105 mL/min/kg
  Vd: 0.850 L/kg
[5]; 2 after single iv dose of 3 (7.8 mg/kg)
  brainAUC/plasmaAUC: 0.53
[5]; [8]
  AUC0-last: 232 pmol·min/mg
  AUC0-∞: 235 pmol·min/mg
  t1/2α: 3.0 min
  t1/2β: 49 min
[5]; [9]
  AUC0-last: 26 pmol·min/mg
  AUC0-∞: 27 pmol·min/mg
  t1/2α: 3.1 min
  t1/2β: 8.3 min
[5]; [10]
  AUC0-last: 189 µM·min
  AUC0-∞: 195 µM·min
  t1/2α: 3.4 min
  t1/2β: 45 min
[5]; [11]
  AUC0-last: 49 µM·min
  AUC0-∞: 49 µM·min
  t1/2α: 3.0 min
  t1/2β: 6.5 min
[6]; MMP-9
  Ki: 0.16 ± 0.08 µM

## TIMP-1: tissue inhibitor of matrix metalloproteinase-1
[6]; time the inhibitor remains complexed with the target
  residence time: 7.9 min
